Assay outcomes deposited in PubChem by several laboratories.
L major viab: Leishmania major promastigote growth inhibition, primary screen; AID 1063, 2008; Leishmania major promastigotes, resazurin fluorescence viability; inhibition, % at 10 µM; 200,000 compounds, 9% hits; in the data active = inhibition above about 50%;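 note: promastigotes grown with compound for 44 hours at 28 °C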
RAM network inh: inhibitors of the yeast RAM network, primary screen, dse1pr::URA3 reporter, 5-FOA selection. S. cerevisiae dse1pr::URA3 reporter, 5-FOA growth OD615, 2 d; analog-sensitive cbk1-as2 kinase mutant strain. inhibition, % at 50 µM. 190,000 compounds, 1.8% hits. AID 868, 2007;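 active = inhibition above a set limit, 3 SD over mean compound inhibition, cut at about 8.4% in these data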;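 note: 0% = DMSO-only wells with no growth and 100% = 10 µM 1-NA-PP1 full growth; inhibition rescues growth on 5-FOA so higher OD means more RAM inhibition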
WT yeast gro inh: growth inhibition of WT strain, primary screen, mitochondrial fusion inhibitor project, WT and mutant strains, chemical genetic. mitochondrial fusion phenotypic screen. inhibition, % at 10 µM. 190,000 compounds, 2.1% hits. AID 1362, 2008; in the data active = inhibition above about 58%; tested in S. cerevisiae
ABCB1 inh: ABCB1 efflux pump inhibitors, primary screen, cell-based, multiplex, flow cytometry, ABCG2 counter-screen; ATP-dependent translocase ABCB1 (Homo sapiens), P08183; CCRF-Adr cells, JC-1 efflux; inhibition, % at 6.6 µM; 190,000 compounds, 0.067% hits; AID 1326, 2008; in the data active = inhibition above about 40%;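 note: 0% = vehicle and 100% = reference inhibitor; higher value means more JC-1 retained so stronger ABCB1 efflux block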
Target sequence (P08183 whole entry, looked up): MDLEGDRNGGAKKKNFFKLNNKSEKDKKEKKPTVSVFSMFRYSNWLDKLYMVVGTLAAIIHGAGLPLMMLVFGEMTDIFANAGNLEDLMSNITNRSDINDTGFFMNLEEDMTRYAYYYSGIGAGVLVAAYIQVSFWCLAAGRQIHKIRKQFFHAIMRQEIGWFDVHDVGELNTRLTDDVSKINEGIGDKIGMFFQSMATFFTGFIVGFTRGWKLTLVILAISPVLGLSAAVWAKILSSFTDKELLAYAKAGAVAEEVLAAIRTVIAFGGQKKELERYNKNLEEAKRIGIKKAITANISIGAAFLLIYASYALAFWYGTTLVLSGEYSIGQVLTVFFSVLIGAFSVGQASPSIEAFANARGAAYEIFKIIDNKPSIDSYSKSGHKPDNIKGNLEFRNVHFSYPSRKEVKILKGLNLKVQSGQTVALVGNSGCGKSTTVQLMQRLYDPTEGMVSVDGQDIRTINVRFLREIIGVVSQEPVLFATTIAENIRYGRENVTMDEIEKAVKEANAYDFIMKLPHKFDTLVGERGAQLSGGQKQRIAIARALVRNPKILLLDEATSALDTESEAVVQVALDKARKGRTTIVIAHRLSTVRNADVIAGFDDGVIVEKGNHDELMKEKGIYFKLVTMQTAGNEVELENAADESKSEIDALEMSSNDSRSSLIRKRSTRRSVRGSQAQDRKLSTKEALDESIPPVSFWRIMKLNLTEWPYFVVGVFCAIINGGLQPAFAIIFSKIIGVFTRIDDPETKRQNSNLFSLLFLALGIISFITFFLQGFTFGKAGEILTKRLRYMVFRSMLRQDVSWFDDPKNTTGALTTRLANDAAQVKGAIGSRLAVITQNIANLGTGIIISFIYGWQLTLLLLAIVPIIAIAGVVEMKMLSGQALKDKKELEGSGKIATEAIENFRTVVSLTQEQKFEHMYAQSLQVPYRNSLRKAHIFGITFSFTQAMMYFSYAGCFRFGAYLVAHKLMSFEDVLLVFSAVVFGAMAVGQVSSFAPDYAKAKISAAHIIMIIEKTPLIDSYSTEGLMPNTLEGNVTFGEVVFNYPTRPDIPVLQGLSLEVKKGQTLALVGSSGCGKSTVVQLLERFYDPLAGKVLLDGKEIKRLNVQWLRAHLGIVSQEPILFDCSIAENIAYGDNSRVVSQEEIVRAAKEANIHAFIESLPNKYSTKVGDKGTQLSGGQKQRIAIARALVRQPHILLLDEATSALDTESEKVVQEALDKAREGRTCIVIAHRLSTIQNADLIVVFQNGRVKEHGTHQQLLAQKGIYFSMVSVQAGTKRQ
ABCG2 inh: ABCG2 efflux pump inhibitors, primary screen, multiplex with ABCB1, IgMXP3 cells, flow cytometry; Broad substrate specificity ATP-binding cassette transporter ABCG2 (Homo sapiens), Q9UNQ0; JC-1 efflux; inhibition, % at 6.6 µM; 190,000 compounds, 0.1% hits;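 active = inhibition above 80%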;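 note: 0% = DMSO and 100% = nicardipine control wells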
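Test system: IgMXP3 cells (ABCG2) mixed with DDAO far-red-labelled CCRF-Adr cells (ABCB1). Reagent: JC-1 transporter substrate. Compound dosing: single test compound dose, 6.6 µM final. Times: 10 min compound exposure, 25 °C. Detection: flow cytometry of retained JC-1 fluorescence. Read-out basis: efflux inhibition in percent versus controls. Controls: nicardipine and DMSO wells.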
Active calls of the source: *; · = not tested or not shown. Hits are enriched below; roughly 12% of the tested compounds scored in any of these assays.

SMILES	L major viab	RAM network inh	WT yeast gro inh	ABCB1 inh	ABCG2 inh
COCCCNCCCOc1ccc(C(C)(C)c2ccccc2)cc1	99.2*	-0.3	44.7	1.3	3.1
COc1ccc(S(=O)(=O)Nc2nnc(Cc3ccc(OC)c(OC)c3)s2)cc1	-7.5	3.0	7.2	0.0	0.0
COC(=O)c1ccc(CN2CCN(Cc3ccc(F)cc3)C(CCO)C2)cc1 (centres undefined)	59.2*	-1.1	-2.0	0.9	6.3
C#CCNC(=O)C1=C[C@@H](C2CCCCC2)C[C@@H](OCc2ccc(CO)cc2)O1	96.2*	4.1	-8.2	1.1	6.5
CCOc1cc(-c2noc(-c3ccncc3)n2)cc(Br)c1OC	-4.4	3.4	1.0	2.2	78.5
COc1ccc(-c2c(C#N)c(N)nc3c2CCc2ccccc2-3)cc1OC	14.0	4.6	25.6	2.4	3.7
Cn1c(C(=O)NCCCN2CCOCC2)cc2c(=O)n(C)c3ccccc3c21	14.7	0.4	3.5	-0.1	0.7
O=C(Nc1cccc(Cl)c1)N1CCCC1	99.7*	-0.7	0.2	0.2	1.1
COc1ccc(CSC(=N)N)cc1[N+](=O)[O-]	7.9	2.3	-13.2	0.5	2.2
CC1CCCc2sc3nc(N4CCN(CCO)CC4)n4ncnc4c3c21 (centres undefined)	90.8*	1.4	16.4	1.2	4.5
Clc1ccc(C2=C3CCCCn4c(-c5ccccc5)c[n+](c43)C2)cc1	100.3*	0.8	1.2	1.2	7.5
CCOc1ccccc1N1CCN(C(=O)C(Sc2ccccc2)c2ccccc2)CC1 (centres undefined)	15.4	5.8	46.3	2.2	7.0
CC(C)N(C)CCOC(=O)/C=C/c1ccccc1	3.8	1.4	10.4	-0.1	0.1
COc1cnc(-c2ccccn2)nc1Oc1ccccc1Cl	43.7	-0.3	60.6*	1.1	7.1
CCS(=O)(=O)N1CCN(Cc2c[nH]c3ccccc23)CC1	-3.3	0.6	6.4	0.0	-0.1
CCCn1c(N)c(N(CCOC)C(=O)/C=C/c2cccc(Cl)c2)c(=O)[nH]c1=O	7.1	1.7	-9.2	1.7	1.8
CC(C)=CCC/C(C)=C/CC(C)(C)CNCCN1CCNCC1	100.4*	-1.7	4.1	0.1	0.2
CCOC(=O)COc1ccc(C(=O)Nc2cccc(Cl)c2C)cc1	-3.8	2.0	-10.3	0.8	1.7
O=C(c1ccc(Br)cc1)c1sc(N2CCOCC2)nc1-c1ccccc1	17.0	9.4*	42.2	0.0	4.2
CCNc1nc(NC(C)(C)C)nc(Oc2ccc(=O)n(-c3ccccc3)n2)n1	-0.1	5.8	3.1	1.1	9.9
CCCSc1nc(C)cc(C)c1S(C)(=O)=O	-1.3	0.9	-0.7	-0.2	-0.4
CC(Cc1cccs1)NC(=O)Nc1ccc(F)cc1 (centres undefined)	-2.2	-0.6	-3.5	0.2	3.7
O=c1[nH]c(Nc2ccc3c(c2)OCCO3)nnc1Cc1ccccc1	-5.6	3.5	-18.7	-0.1	0.2
CCn1nc(C)c(CNC(=O)CC2C(=O)NCCN2CC(C)(C)C)c1C (centres undefined)	-3.1	-0.5	8.7	0.3	1.1
O=C(NCCCn1ccnc1)C(Cc1ccccc1)N1C(=O)c2ccccc2C1=O (centres undefined)	-3.8	0.1	58.4*	0.2	0.2
SMILES	L major viab	RAM network inh	WT yeast gro inh	ABCB1 inh	ABCG2 inh
COc1cccc(/C=N/Nc2nc(Nc3ccc([N+](=O)[O-])cc3)nc(N3CCCC3)n2)c1O	100.4*	5.1	-7.1	-1.1	-2.7
Cn1nnc(NCc2cc(Br)ccc2OCc2cccs2)n1	89.3*	4.3	-11.8	1.9	12.5
Cn1c(Oc2ccc(F)cc2)c(C=O)c2ccccc21	1.1	1.4	-0.9	0.1	1.8
O=C(Nc1nc(-c2ccncc2)cs1)c1ccco1	8.5	0.6	9.3	0.3	5.0
COc1cc2c(cc1OC)CN(Cc1cc(OC)c(O)c(OC)c1)CC2	-2.1	1.7	-0.9	0.3	-1.0
CCN1CCN(c2cc(C)c3cc(NC(=S)N4CCCC(C)C4)ccc3n2)CC1 (centres undefined)	95.6*	1.5	6.0	2.6	6.1
O=C(O)c1ccc(-n2c(-c3cc(-c4ccco4)[nH]n3)n[nH]c2=S)cc1	-6.6	0.5	-0.4	-0.1	0.1
Cc1nc(Nc2ccc(C(=O)O)cc2)nc(Nc2ccc(C(=O)O)cc2)c1[N+](=O)[O-]	-2.2	-0.6	-13.4	1.8	3.9
CC(Cc1cccs1)NC(=S)Nc1ccc(Cl)cc1 (centres undefined)	11.0	-0.1	67.2*	-0.1	1.9
FC(F)(F)c1cccc(-c2noc(CN3CCOCC3)n2)c1	-6.9	2.4	-5.5	0.3	4.0
O=C(N/N=C/c1cccc(OC(=O)c2ccco2)c1)c1ccc(F)cc1	-4.1	1.0	-12.4	0.1	-0.1
COc1cnc(-c2ccccn2)nc1Oc1ccc(Cl)c2ccccc12	100.5*	-1.9	-5.0	0.4	0.9
O=C1NC2(CCCCCC2)C(=O)N1Cc1ccc([N+](=O)[O-])cc1	-3.6	1.3	7.4	1.2	5.6
COC(=O)c1ccc(NC(=O)CNCc2ccncc2)cc1	56.1*	1.3	-11.9	-0.3	-0.4
CCc1ccc(C2CC(c3ccc(Cl)cc3)=NNC2=O)cc1 (centres undefined)	0.8	4.6	23.3	0.7	1.7
CCOC(=O)CC(NC(=O)Cn1nnc(-c2ccccc2Cl)n1)c1ccc(OC)cc1 (centres undefined)	20.0	6.2	13.8	1.4	4.9
Cc1ccc(OCCCNC2CCCC2)cc1	8.2	1.0	-8.8	0.5	5.6
CN(C)S(=O)(=O)c1cccc(NC(=O)c2cncc(Br)c2)c1	88.0*	0.7	-10.8	0.0	-0.3
CCN1CCN(CCCOc2ccccc2-c2ccccc2)CC1	65.5*	-0.2	13.9	0.8	2.4
c1ccc(NC2=NCCCCS2)cc1	-2.8	0.0	-22.6	0.5	10.4
O=C(COC(=O)/C=C/c1ccco1)Nc1ccc(F)cc1Cl	-5.2	2.1	-0.7	-0.1	6.8
COc1cc(/C=C2\SC(=S)NC2=O)ccc1OS(=O)(=O)c1ccccc1	62.8*	4.9	79.2*	-2.6	-7.1
COc1ccc([N+](=O)[O-])cc1NC(=O)CC1SC(=Nc2cccc(C)c2C)N(/N=C/c2cccc(OC)c2OC)C1=O (centres undefined)	21.9	10.4*	-4.0	-1.0	-2.0
O=C(N/N=C/c1cc([N+](=O)[O-])ccc1O)C1CCCCC1	97.2*	0.2	7.0	0.8	18.5
COc1ccccc1N1CCN(C(CNS(=O)(=O)c2cc(F)ccc2F)c2cccnc2)CC1 (centres undefined)	90.0*	-0.4	-6.2	1.1	20.4
CCCc1cc(=O)oc2cc(OCc3cccc(OC)c3)c(Cl)cc12	0.1	10.9*	9.3	0.3	7.9
